# Compound activity (PubChem BioAssay)
# Rows were chosen to be rich in hits. Some 3.9% of all compounds tested hit in one or more screens of this group.
# NS3 helicase inh: blocks Hepatitis C virus NS3 helicase unwinding | NS3 helicase DNA unwinding, Cy5 molecular beacon fluorescence | inhibition, % at 10.9 µM | 0.56% of 290,000 active;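 active = inhibition above the mean of all tested compounds plus 3 SD, set per campaign, cut at about 35% in these data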
#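 Measured by: Cy5 fluorescence, 0 and 60 min reads / Assay system: NS3 helicase fragment of HCV / Control set: low DMSO, high thioflavine S at 110 µM / Times: 1 h reaction at 25 °C, ATP-initiated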
# HSP90 inh: blocks HSP90-mediated luciferase refolding in reticulocyte lysate | Rabbit reticulocyte lysate, luciferase refolding luminescence, 3 h | inhibition, % at 5.6 µM | 0.91% of 290,000 active | AID 1789;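 active = inhibition above the screen-wide mean plus 3 SD, computed separately per campaign, cut at about 16% in these data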;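 also: inhibitors lower the luminescence because luciferase stays unfolded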
# HSF1 activator: increases HSF-1 driven luciferase reporter signal; NIH3T3-HGL HSF-1 luciferase reporter, MG132, 8 h; 100% = twice DMSO control signal; AID 504408; activation, % at 9 µM; 1.7% of 300,000 active;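 active = mean replicate activation of at least 50% with a set share of replicates each reaching 50%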
# HSF1 inh: HSF1 inhibition; AID 2098; NIH3T3-HGL HSE-luciferase, MG132-induced, luminescence 8 h; stronger effect = lower value; activity change, negative = inhibition, % at 7.5 µM (by protocol); 0.77% of 300,000 active;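 active = more than half of replicate wells show activity change below -50%, luminescence cut by over half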;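 also: luciferase reports HSF-1 transcriptional activity via heat shock element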
# HCV core dimer: blocks dimerization of HCV core protein; TR-FRET GST/Flag-core106 dimerization, 1536-well; inhibition, % at 5 µM; 0.33% of 300,000 active;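 active = inhibition above the mean of all tested compounds plus 3 SD, set per screening campaign, cut at about 45% in these data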
#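 Assay system: Tagged HCV core106 pair (GST and Flag) | Buffer or medium: KF-containing HEPES buffer, pH 7.45, DTT, CHAPS, BSA | Also added: Eu donor and XL665 acceptor anti-tag antibodies | Dosing: One concentration, 5 µM, in 0.5% DMSO | Timing: 4 h at 22.5 °C | Technique: TR-FRET 671 and 617 nm emission | Repeats: Singlicate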
# FID counter: counter-screen for HCV NS3 helicase inhibitors: DNA intercalator displacement | DNA fluorescent intercalator displacement, fluorescence | 0.17% of 290,000 active | inhibition, % at 7.9 µM | AID 1845; in the data active = inhibition above about 37%;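 also: higher means more ethidium bromide displaced from hairpin DNA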
# HSP90 inh confirm: HSP90 inhibition, confirmation assay; shares compounds with HSP90 inh; inhibition, % at 5.9 µM; 64% of 2,300 active; rabbit reticulocyte lysate, luciferase refolding luminescence, 3 h; AID 1846; in the data active = inhibition above about 18%
# FLuc counter: counter-screen for HSP90 inhibitors: inhibitors of firefly luciferase. purified native firefly luciferase, luminescence. 48% of 2,300 active. shares compounds with HSP90 inh. inhibition, % at 5.9 µM;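 active = inhibition above the mean inhibition of all tested sample wells plus 3 SD, cut at about 10% in these data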
# Target sequence (P08659 whole entry, looked up): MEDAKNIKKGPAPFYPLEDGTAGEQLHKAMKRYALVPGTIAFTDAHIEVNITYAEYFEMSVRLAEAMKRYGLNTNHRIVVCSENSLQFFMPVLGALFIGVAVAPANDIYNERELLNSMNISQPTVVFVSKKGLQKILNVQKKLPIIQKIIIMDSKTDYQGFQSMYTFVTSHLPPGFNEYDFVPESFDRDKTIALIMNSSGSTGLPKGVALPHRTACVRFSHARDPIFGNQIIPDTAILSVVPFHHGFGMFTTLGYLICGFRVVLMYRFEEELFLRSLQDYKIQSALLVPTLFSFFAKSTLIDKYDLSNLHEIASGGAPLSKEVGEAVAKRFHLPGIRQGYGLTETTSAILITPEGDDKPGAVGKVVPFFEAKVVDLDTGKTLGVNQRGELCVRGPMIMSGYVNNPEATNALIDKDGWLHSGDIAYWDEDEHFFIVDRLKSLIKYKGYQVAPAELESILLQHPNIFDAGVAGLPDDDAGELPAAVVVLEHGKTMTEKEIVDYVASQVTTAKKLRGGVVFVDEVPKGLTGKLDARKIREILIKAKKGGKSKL
# A number is an active result; n = inactive; x = no result given.
SMILES,NS3 helicase inh,HSP90 inh,HSF1 activator,HSF1 inh,HCV core dimer,FID counter,HSP90 inh confirm,FLuc counter
Cc1oc(-c2ccc(-c3ccccc3)cc2)nc1CN(CCO)C(C)C,n,85,n,n,n,n,94,21
COc1cccc(-c2ccc(NC(=O)C3CCCN(Cc4cnn(C(C)C)c4)C3)cc2)c1 (stereo unspecified),n,n,n,n,n,n,x,x
O=C(O)/C=C/C(=O)Nc1ccc(Cl)cc1C(=O)c1ccccc1,n,n,n,n,n,n,x,x
O=C(OCC(=O)N1CCOCC1)c1ccccc1Br,n,n,n,n,n,n,x,x
COc1ccccc1S(=O)(=O)Cc1ccc(C(=O)NCc2ccccc2)o1,n,n,n,n,n,n,x,x
O=C(NC(=S)Nc1ccc2c(c1)OCCO2)c1ccco1,n,24,n,n,n,n,20,n
O=C(Nc1ccc(Cl)cc1)Nc1ccccc1C(=O)O,n,26.6,54.0,n,n,n,45.5,43.0
CNC(=O)CN(c1cc(OCCOC)c(Cl)cc1Cl)S(=O)(=O)c1ccc(OC)cc1,n,n,n,n,n,n,x,x
CCOC(=O)C1=NN(c2ccccc2)C2(S1)SC(C(C)=O)=C(C)N2c1ccccc1 (stereo unspecified),n,n,n,n,n,n,x,x
Cc1nnc(N/N=C/C(C)c2ccccc2)[nH]c1=O (stereo unspecified),n,n,n,n,n,n,x,x
CCC(=O)Nc1cccc(-c2ccc(N3CCC(C)CC3)nn2)c1,n,32.7,n,n,n,n,66.4,44.9
Cc1ccc(C(=O)Nc2ccc3c(c2)OCCO3)cc1,n,58,n,n,x,n,75,63
CC(=O)N1N=C(c2ccco2)CC1c1cccs1 (stereo unspecified),n,n,n,n,n,n,x,x
O=C(NCCc1ccccc1)c1ccc2nccnc2c1,n,40,n,n,n,n,52,41
O=C(NCCc1ccccc1)c1ccccc1Cl,n,43,n,n,n,n,58,50
Nn1c(-c2ccc(F)cc2)nc2ccccc2c1=O,n,n,n,n,n,n,x,x
Cc1ccc(NC(=O)N2CCc3ccccc32)cc1C,n,18,51,n,n,n,37,17
CC(=O)c1cccc(NC(=O)c2ccc3c(c2)CCN3S(=O)(=O)c2ccccc2)c1,n,20,n,n,n,n,n,n
CCOC(=O)N1CCC(=NNc2nc3ccccc3s2)CC1,n,25.7,n,n,n,n,n,n
Cc1cc(C(=O)O)ccc1N/C=C1\CCCC(C)C1=O (stereo unspecified),n,34,n,n,n,n,70,32
Oc1c(C=Nc2cccnc2)sc2ccccc12,n,23,n,n,n,n,16,18
CSc1cccc(NC(=O)C2CC(=O)N(Cc3ccccc3)C2)c1 (stereo unspecified),n,n,n,n,n,n,x,x
O=C(NCCc1nnc2ccc(NCc3ccc(Cl)cc3)nn12)c1ccccc1,n,20,n,n,n,n,n,n
Cn1c2ccccc2c(=O)c2ccc(C#CC3(N)CCCCC3)cc21,n,33.7,n,n,n,n,30.1,n
CCOc1ccc(C(=O)OCC(=O)NCc2ccco2)cc1OCC,n,31,n,n,n,n,n,n
SMILES,NS3 helicase inh,HSP90 inh,HSF1 activator,HSF1 inh,HCV core dimer,FID counter,HSP90 inh confirm,FLuc counter
COc1ccccc1N1C(=O)c2ccc(C(=O)Nc3ccc(C(=O)O)cc3)cc2C1=O,n,n,n,n,n,n,x,x
O=C(c1cc(-c2ccc(Br)cc2)on1)N1CCOCC1,n,19,n,n,n,n,38,29
Cc1ccc(C(C)NC(=O)Cc2cccs2)c(C)c1 (stereo unspecified),n,30,n,n,n,n,n,n
CN(C)c1cccc2c(/C=N/O)ccc(N(C)C)c12,n,52.0,n,n,n,n,n,n
COC(=O)c1ccc2nc(NC(=O)C3CC3)sc2c1,n,39.5,n,n,n,n,56.5,n
Cc1ccc(C2C3=C(CCCC3=O)Nc3c2c(C)nn3-c2ccccn2)o1 (stereo unspecified),n,n,n,n,n,n,x,x
CC(=O)NCCN=Cc1sc2ccccc2c1O,n,20,n,n,n,n,n,n
Cc1ccc(Cl)cc1Nc1nc(-c2sc(NC(=O)c3cccc(Cl)c3)nc2C)cs1,n,65,n,n,n,n,44,n
O=C(NCc1ccccc1)c1cccc(COc2ccc3c(c2)CCC3)c1,n,35.9,n,n,n,n,45.2,44.8
Cc1c(NC(=O)COC(=O)C(c2ccc(Cl)cc2)C(C)C)c(=O)n(-c2ccccc2)n1C (stereo unspecified),n,n,n,n,n,n,x,x
Cc1cccc(N(Cc2ccccc2)C(=O)c2cccc(S(=O)(=O)N3CC(C)OC(C)C3)c2)c1 (stereo unspecified),x,x,n,n,n,x,x,x
COc1ccc2nc(NC(=O)c3ccco3)sc2c1,n,40.5,n,n,n,n,58.2,55.6
O=C(CSc1nc2ccccc2c(=O)n1NC(=O)c1ccccc1)c1ccc(Cl)cc1,n,24.4,n,n,n,n,n,n
Cc1cc2nc(-c3ccc(NC(=O)C(C)C)cc3)oc2cc1C,n,n,n,n,n,n,x,x
O=C(Nc1ccc(Cl)cc1)Nc1cccc(C(=O)O)c1,n,78.2,n,n,n,n,88.9,86.7
COc1ccc2oc(C(=O)NCCc3ccccc3)c(C)c2c1,x,x,n,n,n,x,x,x
CC1CCN(C(=O)c2cc(-c3ccc4c(c3)OCO4)on2)CC1,n,20,n,n,n,n,39,28
O=C(CN1CCCC1)Nc1ccc([N+](=O)[O-])cc1,n,n,n,n,n,n,x,x
CCOC(=O)c1cn2nc(N3CCCCC3)ccc2n1,n,39.1,n,n,n,n,72.0,58.9
Cn1nc([N+](=O)[O-])c(C(C#N)c2ccccn2)c(Cl)c1=O (stereo unspecified),n,n,n,n,n,n,x,x
N#C/C(=C(/O)c1cccc(F)c1)c1nc2ccccc2s1,n,n,n,n,n,n,x,x
Nc1ccc(C(=O)N/N=C/c2cn(Cc3ccccc3F)c3ccccc23)cc1,n,n,n,n,x,n,x,x
O=C(NNC(=O)c1ccccc1[N+](=O)[O-])c1ccccc1[N+](=O)[O-],n,n,x,x,n,n,x,x
COc1ccc(-c2nc3ccccc3s2)cc1NC(C)=O,n,n,n,n,n,n,x,x
COC(=O)c1cccc(NC(=O)NC(=O)c2ccccc2Cl)c1,n,28.9,n,n,n,n,71.3,16.1
CC(C)Cc1cc(C(=O)N(C)C2CCCN(Cc3ccccc3F)C2)n(C)n1 (stereo unspecified),n,n,n,n,n,n,x,x
